Scp1 inh – Scp-1 phosphatase inhibitors, primary screen, biochemical, colorimetric, uHTS; Carboxy-terminal domain RNA polymerase II polypeptide A small phosphatase 1 (Homo …; inhibition, % at 20 µM; 340,000 compounds, 0.88% hits; AID 493091, 2011; Recombinant Scp1, phosphopeptide, malachite green phosphate absorbance;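 active means inhibition above about 50% at 20 µM, limit read from the data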;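 further: plate controls were DMSO wells with enzyme for no effect and wells lacking enzyme for full effect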
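Material – SCP-1 phosphatase catalytic domain, residues 76-261 · Buffer or medium – Acidic Tris acetate buffer with magnesium and detergent · Also added – Phospho 17-mer peptide substrate · Compound – single 20 µM dose, 1% DMSO · Times – 45 min room-temperature reaction, 5 min colour, 30 min stabiliser · Technique – Phosphate-binding colour reagent, absorbance read at 630 nm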
STEP block – STEP phosphatase inhibitors, primary screen, biochemical, fluorescence intensity, uHTS; Tyrosine-protein phosphatase non-receptor type 5 (Homo sapiens), P54829; recombinant STEP, OMFP fluorogenic substrate; inhibition, % at 20 µM; 360,000 compounds, 0.25% hits; AID 588621, 2011;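 active means inhibition at 20 µM, scaled per plate between control wells, above about 37%, limit read from the data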;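 further: 0% = DMSO with enzyme and substrate and 100% = substrate only without enzyme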
Target sequence (P54829 whole entry, looked up): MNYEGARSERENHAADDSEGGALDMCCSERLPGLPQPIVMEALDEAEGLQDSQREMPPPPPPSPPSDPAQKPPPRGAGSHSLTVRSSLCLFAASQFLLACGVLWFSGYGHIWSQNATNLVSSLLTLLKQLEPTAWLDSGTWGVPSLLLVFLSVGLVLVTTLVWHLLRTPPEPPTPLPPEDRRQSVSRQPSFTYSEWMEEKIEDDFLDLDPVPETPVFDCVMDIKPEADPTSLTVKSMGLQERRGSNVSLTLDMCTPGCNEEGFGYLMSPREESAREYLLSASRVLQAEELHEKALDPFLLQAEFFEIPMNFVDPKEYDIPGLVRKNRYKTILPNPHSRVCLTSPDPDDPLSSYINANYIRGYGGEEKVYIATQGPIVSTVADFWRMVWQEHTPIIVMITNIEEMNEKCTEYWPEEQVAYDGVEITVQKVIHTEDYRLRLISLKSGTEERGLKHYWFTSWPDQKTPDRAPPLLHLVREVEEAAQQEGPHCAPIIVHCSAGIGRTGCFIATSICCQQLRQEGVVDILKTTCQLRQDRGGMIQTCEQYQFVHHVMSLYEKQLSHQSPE
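System: isolated STEP enzyme; schedule: 20 min enzyme reaction at room temperature, protected from light; medium: Bis-Tris buffer pH 6.0, 2.5 mM DTT, 0.005% Tween 20; signal: fluorescence, 480/540 nm; dosing: single compound dose of 20 µM, 1% DMSO final; also added: OMFP substrate, 25 µM final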
PP5 primary – PP5 phosphatase inhibitors, primary screen, biochemical, fluorescence; purified PP5c, OMFP substrate fluorescence; inhibition, % at 6.7 µM; 320,000 compounds, 0.18% hits; AID 1987, 2009;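 active means inhibition above the campaign's mean inhibition across all tested compounds plus 3 SD, cut at about 9.5% in these data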;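 further: 0% = DMSO only and 100% = 100 µM cantharidin control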
PP1 inh – PP1-alpha phosphatase inhibitors, primary screen, counter-screen for PP5 inhibitor project, biochemical, fluorescence, OMFP substrate, single point | purified PP1alpha | 320,000 compounds, 0.9% hits | Serine/threonine-protein phosphatase PP1-alpha catalytic subunit (Homo sapiens), P62136 | inhibition, % at 6.7 µM;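 active means inhibition above the mean inhibition of all tested compounds plus 3 SD, computed separately for each screening campaign, cut at about 15% in these data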
LMPTP inh – LMPTP phosphatase inhibitors, primary screen, biochemical, fluorescence intensity, uHTS; Low molecular weight phosphotyrosine protein phosphatase (Homo sapiens), P24666; recombinant LMPTP-A, OMFP fluorogenic substrate; 360,000 compounds, 0.22% hits; inhibition, % at 20 µM; AID 651560, 2012;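 active means compounds that cut the enzyme signal by at least half of the control window in the single-dose screen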;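 further: plate controls were DMSO wells with enzyme plus substrate for no effect and substrate without enzyme for full effect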
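Test system – LMPTP-A phosphatase enzyme · Quantity – 0.625 nM LMPTP-A final · Reagent – OMFP substrate, 400 µM final · Dosing – one test concentration per compound, 20 µM, with 3% DMSO overall · Timing – 50 min enzyme reaction at room temperature, protected from light · Detection – fluorescence intensity · Controls – substrate-only low control, DMSO enzyme-plus-substrate high control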
Scp1 confirm – Scp-1 phosphatase inhibitors, retest, confirmation, biochemical, colorimetric, single concentration. shares compounds with Scp1 inh. recombinant SCP-1 catalytic domain, phosphate release, malachite green absorbance. 2,500 compounds, 61% hits. AID 540281, 2011. inhibition, % at 20 µM;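 further: plate controls were DMSO with enzyme for no effect and buffer wells lacking enzyme for full effect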
Scp-1 MG ctr – colorimetric readout interference by compounds, confirmation, artefact control for Scp-1 inhibitor project, biochemical, single concentration; shares compounds with Scp1 inh; Colorimetric interference counterscreen, malachite green absorbance 630 nm; apparent inhibition (interference), % at 20 µM; 2,500 tested, under 10 active;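 further: compounds added after enzyme reaction finished so only phosphate colour detection is probed; plate controls were DMSO wells with completed Scp-1 reaction for no effect and substrate wells lacking enzyme for full effect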
Scp1 DSF – Scp-1 binding by thermal shift, confirmation, orthogonal assay for Scp-1 inhibitor project, biophysical, differential scanning fluorimetry; Recombinant SCP1, Sypro Orange thermal shift Tm; 1,500 compounds, 25% hits; shares compounds with Scp1 inh; thermal shift relative to vanadate control, % at 40 µM;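 active means substances whose mean melting-temperature shift, as a percentage of the reference inhibitor's shift, reaches about 5.3%, limit read from the data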;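 further: 0% = Tm of DMSO wells and 100% = Tm with sodium orthovanadate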
* marks the source's active call; other numbers are inactive results; . = not tested or not shown. Sampled rows, rich in hits. Any-hit rate of the full collection: about 1.9%.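 How the source made its calls, unless noted: active means inhibition of at least 30% at 20 µM; inactive means the rest.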

SMILES	Scp1 inh	STEP block	PP5 primary	PP1 inh	LMPTP inh	Scp1 confirm	Scp-1 MG ctr	Scp1 DSF
CCCCN(C(=O)c1cnccn1)c1c(N)n(CCC)c(=O)[nH]c1=O	99*	1	.	.	1	-7	-7	.
O=C1OC[C@H]2CCCN2C(=O)[C@@H](CC(=O)N(CCO)Cc2ccccc2)C/C=C\CC[C@@H]1Cc1ccc(F)cc1	-14	0	.	.	0	.	.	.
CC(=O)c1ccccc1C(=O)N1CCCC(N2CCN(Cc3ccc4c(c3)OCO4)CC2)C1 (stereo not drawn)	65*	-1	3	-1	2	-10	-13	.
CC(C)(C)c1ccc(C2C(C#N)=C(N)Oc3n[nH]c(-c4cccnc4)c32)cc1 (stereo not drawn)	-4	-2	1	2	-1	.	.	.
O=C(N/N=C/c1ccc2ccccc2c1)c1ccc(COc2ccc3c(c2)CCC3)o1	102*	5	1	13	32	71*	-18	-21
O=C(COc1ccc(-c2ccccc2)cc1)N/N=C/c1cc(O)ccc1Br	-1	1	3	7	2	.	.	.
COC(=O)c1cc(O)cc(OC)c1C(=O)c1c(O)cc(C)cc1O	58*	-2	-1	5	1	31*	-18	1
N#CC1=C(SCC(=O)Nc2ccc(C(=O)O)cc2)NC(=O)CC1c1ccco1 (stereo not drawn)	52*	22	-1	-3	0	46*	-14	5
COc1ccc(-c2nnc(NC(=O)c3cccs3)s2)c(OC)c1	96*	14	2	1	45	67*	-16	-18
Cc1ccccc1C(=O)NC1CCSC1=O (stereo not drawn)	64*	4	-2	2	0	14	-16	.
CCOc1ccc(Br)cc1C(=O)N/N=C/c1ccc([N+](=O)[O-])cc1	81*	21	3	2	38	32*	4	3
O=C(Nc1cccnc1Cl)c1ccc(=O)oc1	53*	1	0	1	0	43*	-4	6.5*
COc1cccc(OCCOc2ccc(/C=C3/SC(=S)NC3=O)cc2)c1	56*	8	2	-3	1	1	-15	.
COC(=O)c1cccc(NC(=O)/C(=C\c2ccccc2)NC(=O)c2ccccc2Cl)c1	4	-2	1	5	1	.	.	.
O=C(O)c1ccccc1-c1c2cc(I)c(=O)c(I)c-2oc2c(I)c(O)c(I)cc12	77*	-75	-2	12	22	65*	-23	164*
Cc1cccc(OCC(=O)NNC(=O)CSc2ncc(C#N)c(N)n2)c1	-5	-1	2	-3	0	.	.	.
COCCNc1nc(NCc2cccc(OC)c2)c2sccc2n1	.	0	.	.	44	.	.	.
O=C(N/N=C/c1ccc([N+](=O)[O-])o1)c1sc2ccccc2c1Cl	24	2	3	3	4	.	.	.
CCOc1cc(/C=C2\SC(=O)N(CC(=O)Nc3ccccc3F)C2=O)cc([N+](=O)[O-])c1O	85*	4	5	1	2	62*	-7	21*
Cc1ccc(CNC(=O)CN(C)S(=O)(=O)c2ccc3c(c2)n(C)c(=O)c(=O)n3C)cc1	-3	0	0	-3	2	-1	-10	.
Cc1onc(-c2c(F)cccc2Cl)c1C(=O)NCCN1CCNC1=O	-14	-1	3	1	1	-6	-11	.
CCOC(=O)C1CCN(C(c2ccccn2)c2c(C)[nH]c3ccccc23)CC1 (stereo not drawn)	4	6	0	-1	1	.	.	.
NC(=O)[C@@H]1CC2(CC(c3cccc(NC(=O)COc4ccc(Cl)cc4)c3)=NO2)CN1C(=O)COc1ccc(Cl)cc1 (stereo partly drawn)	-5	3	4	12	2	.	.	.
Clc1ccc(C=NN2CCCCCC2)c(Cl)c1	67*	-1	.	.	1	-14	-19	.
c1coc(-c2nnc3sc(Cc4cccs4)nn23)c1	86*	4	2	-1	26	61*	-11	1
SMILES	Scp1 inh	STEP block	PP5 primary	PP1 inh	LMPTP inh	Scp1 confirm	Scp-1 MG ctr	Scp1 DSF
COc1ccccc1NC(=O)C/C(N)=N/OCC(=O)Nc1cccc(Cl)c1	-6	2	.	.	0	.	.	.
CC(C(=O)N1CCCCC1)N1CCN(S(=O)(=O)c2ccc(Cl)cc2)CC1 (stereo not drawn)	97*	-2	2	3	-1	78*	-13	-9
CCOC(=O)c1cc(-c2ccco2)nn1-c1ccc(C)cc1	-7	-3	2	-2	0	.	.	.
CCCCCCc1c(O)c2ccccc2[nH]c1=O	-4	-1	1	0	1	.	.	.
CCOC(=O)c1ccc(NC(=S)Nc2cccc(N)n2)cc1	11	0	1	-1	1	.	.	.
COc1ccc(CCN=C(N)NS(=O)(=O)c2ccccc2)cc1OC	-4	1	2	-6	-1	.	.	.
O=C1CC(N2CCN(c3ccccc3)CC2)C(=O)N1CCc1ccccc1 (stereo not drawn)	7	-1	4	-7	-2	.	.	.
O=C(N=Nc1c(O)[nH]c2ccc([N+](=O)[O-])cc12)c1ccccc1Cl	99*	73*	4	-6	28	70*	-19	16*
O=C(Nc1ccc(N2CCCC2)c(Cl)c1)c1ccccc1F	.	-2	.	.	1	.	.	.
CN(C)c1cccc(N=C2C=C(N3CCOCC3)CC(C)(C)C2)c1	99*	-3	2	-1	-2	79*	-18	-10
CCOc1ccc(OCC(O)CNC2CCN(Cc3ccccc3)CC2)cc1 (stereo not drawn)	1	-1	1	-3	-1	.	.	.
O=C(NN=C1c2ccccc2-c2ccccc21)c1ccccn1	73*	8	2	3	25	24	-22	.
COc1ccc(S(=O)(=O)N2CCN(CC(=O)NC3CCCC3)CC2)cc1	-2	-4	-7	5	-2	.	.	.
